Rows were chosen to be rich in hits. Some 1.9% of all compounds tested hit in one or more screens of this group.
M4 PAM – positive allosteric modulators of human muscarinic M4 receptor; CHO-K1 hM4/Gqi5, Fluo-8 calcium fluorescence, ACh EC20; 0% = ACh EC20, 100% = maximal ACh; activation, % at 3 µM; 0.4% of 360,000 active; AID 624126;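 active means activation above its plate's cutoff, the mean activation of sample wells plus 3 SD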
CHRM5 antagonist – blocks acetylcholine activation of human M5 receptor; P08912; CHO-hM5 cells, Fluo-8 calcium fluorescence, ACh EC80; inhibition, % at 3 µM; 0.59% of 360,000 active; AID 624040;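 active means inhibition above a per-plate cutoff, the mean of that plate's test compounds plus 3 SD, cut at about 27% in these data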;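 further: 0% = acetylcholine EC80 with DMSO and 100% = DMSO without agonist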
Target sequence (P08912 whole entry, looked up): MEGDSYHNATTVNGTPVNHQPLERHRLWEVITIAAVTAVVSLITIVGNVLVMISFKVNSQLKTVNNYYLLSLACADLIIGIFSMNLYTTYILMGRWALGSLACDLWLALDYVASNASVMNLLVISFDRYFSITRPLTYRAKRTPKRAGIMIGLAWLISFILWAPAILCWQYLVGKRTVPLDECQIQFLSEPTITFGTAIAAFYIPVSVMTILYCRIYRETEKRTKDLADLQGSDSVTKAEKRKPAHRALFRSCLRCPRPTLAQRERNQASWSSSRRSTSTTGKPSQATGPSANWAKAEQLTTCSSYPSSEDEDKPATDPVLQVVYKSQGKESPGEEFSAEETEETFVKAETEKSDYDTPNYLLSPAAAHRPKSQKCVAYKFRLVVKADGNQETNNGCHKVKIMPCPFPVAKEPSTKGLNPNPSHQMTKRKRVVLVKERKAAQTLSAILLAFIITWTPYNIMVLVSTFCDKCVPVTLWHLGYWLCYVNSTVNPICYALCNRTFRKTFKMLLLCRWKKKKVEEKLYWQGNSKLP
CHRM4 antagonist – CHRM4 antagonism in calcium assay. P08173. CHO-hM4 cells, ACh EC80, Fluo-8 calcium fluorescence. inhibition, % at 3 µM. 0.73% of 360,000 active;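 active means inhibition above its plate's cutoff, the mean inhibition of sample wells plus 3 SD, cut at about 27% in these data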;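 further: 0% = acetylcholine EC80 with DMSO and 100% = DMSO without agonist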
M4 ag – agonists of human muscarinic M4 receptor (CHRM4); CHO-K1 hM4/Gqi5, Fluo-8 calcium fluorescence; vehicle 0%, full acetylcholine response 100%; activation, % at 3 µM; 0.14% of 360,000 active; AID 624127;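 active means activation above the run mean over all test wells plus 3 SD, cut at about 32% in these data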;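 further: peak over basal fluorescence ratio per well then scaled between controls; 0% = DMSO wells and 100% = acetylcholine at EC100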
M5 PAM – positive allosteric modulators of human muscarinic M5 receptor | AID 624038 | 0.3% of 360,000 active | activation, % at 3 µM | CHO-K1 hM5, Fluo-8 calcium, ACh EC20 PAM; 0% = ACh EC20, 100% = ACh EC100;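 active means activation above the run cutoff, the mean activation of all test compounds plus 3 SD, cut at about 18% in these data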
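Test system: CHO-K1 hM5 cells / Doses: single-point, 3 µM nominal / Times: Post-acetylcholine fluorescence recording 140 s / Technique: Fluo-8 calcium fluorescence / Measure: Max/basal fluorescence ratio as % of EC20–EC100 ACh window / Benchmarks: low control EC20 acetylcholine (0%), high control EC100 acetylcholine (100%) / Replicates: one well per compound, no replicates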
M5 ag – agonists of human muscarinic M5 receptor (CHRM5); activation, % at 3 µM; AID 624037; P08912; 0.19% of 360,000 active; CHO-K1 hM5 cells, Fluo-8 calcium fluorescence; 0% DMSO wells, 100% maximal acetylcholine response;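 active means activation above the run's mean over test compounds plus 3 SD, cut at about 23% in these data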;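 further: signal is peak over basal fluorescence ratio across the kinetic read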
The depositor's hits bear a star.

SMILES	M4 PAM	CHRM5 antagonist	CHRM4 antagonist	M4 ag	M5 PAM	M5 ag
CN(C)S(=O)(=O)c1cc(NC(=O)c2cc(=O)c3ccccc3o2)ccc1Cl	-3	15	2	18	-2	3
Cc1ccc(C(C)C)cc1NC(=O)Nc1ccc([N+](=O)[O-])cc1	-14	28*	20	19	-16	7
Cn1c(NCc2ccccc2F)nc2cc(-c3cccc(C(F)(F)F)c3)sc2c1=O	0	7	1	1	-3	1
CCn1nccc1C(=O)NC1=C(C#N)CCC1	-8	3	12	1	1	1
CN1C2C=CC(=O)C1C1C(=O)N(c3ccccc3)C(=O)C12 (stereo not given)	1	6	6	1	-4	3
COC(=O)c1ccc2nc(-c3ccc(F)cc3)c(Cc3cccc(Cl)c3)n2c1	-13	77*	35*	2	-24	-5
CC(C)(C)n1nc2c(c1NC(=O)c1ccc(S(=O)(=O)N3CCCCC3)cc1)CS(=O)C2 (stereo not given)	1	6	-6	0	32*	-4
COc1ccccc1N(C(C)=O)C1=C(Cl)C(=O)c2ccccc2C1=O	-12	35*	90*	2	-8	1
CCCCN(C(=O)CCC(=O)Nc1cc(C)on1)C(C(=O)NC1CCCC1)c1ccccc1C (stereo not given)	-4	11	3	-3	-1	-3
CN1CCN(CC/C=C2/c3ccccc3Sc3ccc(S(=O)(=O)N(C)C)cc32)CC1	-6	-2	-3	7	-9	0
C=C1C(=O)C=C2CN(C(=O)c3ccccc3)[C@@](Cc3ccc(F)cc3)(C(=O)OC)[C@@H]12	-18	93*	96*	143*	-41	81*
CCc1nnc(NC(=O)c2ccc(S(=O)(=O)N(CC)Cc3ccccc3)cc2)o1	-5	-1	6	1	2	5
OC(CC#CCN1CCCC1)(c1ccccc1)c1ccccc1	-60	58*	88*	0	-33	-20
Cc1ccc(NC(=O)c2sc3nc(C)cc(C)c3c2N)cc1	16*	4	-21	4	-2	-9
CCNC(=S)Nc1ccc2c(c1)c(=O)n(C)n2-c1ccc(C(C)(C)C)cc1	-5	13	-1	0	-3	-5
CCc1c(-c2ccccc2)ncn1Cc1cccc(-c2ccccc2)c1	-8	27*	4	9	-16	1
O=C1NC[C@H](CCCCN2C[C@H](Cc3ccccc3)N(CCc3ccc(O)cc3)C(=O)C2=O)N(CCC2CCCCC2)C1=O	2	1	-1	-1	2	-7
Cc1cn([C@H]2C[C@H](O)[C@@H](/C=C/C(=O)NCCC(C)C)O2)c(=O)[nH]c1=O	8	2	-8	2	5	1
CCN(CC(=O)Nc1c(F)cccc1F)C(=O)c1ccc(-n2cncn2)c([N+](=O)[O-])c1	-6	0	35*	0	1	4
Fc1ccc(C2=CC(c3ccco3)n3ncnc3N2)cc1 (stereo not given)	-1	7	2	2	-8	2
Cc1ccc(NC(=O)C2CCN(S(=O)(=O)c3ccc4c(c3)NC(=O)C(C)S4)CC2)cc1Cl (stereo not given)	-11	28*	29*	12	-12	-2
Nc1nonc1N/N=C\c1ccccc1	11	7	27*	1	2	0
C=CCN(C(=O)CN1CCCCC1)c1nc(-c2ccccc2)cs1	-11	12	6	0	-4	-8
N#Cc1c(N)c(C#N)c(-c2ccc(O)cc2)c2c1CCCC2	5	3	1	8	-2	0
COc1ccc2nc(SCC(=O)Nc3ccc(S(=O)(=O)Nc4nccc(C)n4)cc3)[nH]c2c1	23	14	35*	1	2	4
CCN(CC(=O)Nc1ccc(OC)cc1)C(=O)CN1C(=O)NC(C)(c2ccc3ccccc3c2)C1=O (stereo not given)	-3	32*	4	4	-11	-6
O=C1CCCCN1CCCC(=O)N1CCCC(Nc2ccccc2)C1 (stereo not given)	5	3	3	1	27*	8
O=C(NC1CCCC1)C(c1ccccc1)n1c(-c2cccs2)nc2ccccc21 (stereo not given)	10	7	6	0	0	-4
